# Laboratory results reported in ChEMBL document CHEMBL4334552, “Discovery of BMS-986260, a Potent, Selective, and Orally Bioavailable TGFβR1 Inhibitor as an Immuno-oncology Agent” (ACS Med Chem Lett, 2020).
# Activity calls are given as the source filed them. No cut-off for these calls is given here.
# What was measured:
# Phosphodiesterase 4 = Phosphodiesterase 4 (Homo sapiens, UniProt P27815+Q08499+Q07343+Q08493); assay: Inhibition of PDE4 (unknown origin) by HTRF assay; assay type: protein assay
# [1] = Cmax in Balb/C mouse at 10 mg/kg, po; assay type: ADME, organism-based; parameters: dose 10 mg/kg, route oral; conditions: in vivo
# How it was run: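 Male Balb/C mice, n = 3, dosed at 5 mg/kg iv or 10 mg/kg po. The vehicle was 70% 25 mM acetate buffer pH 4.0, 5% ethanol and 25% PEG 400.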
# [2] = Tmax in Balb/C mouse at 10 mg/kg, po; assay type: ADME, organism-based; conditions: in vivo
# How it was run: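 Male Balb/C mice (n = 3) dosed iv at 5 mg/kg and po at 10 mg/kg. Vehicle was 70% 25 mM acetate buffer pH 4.0, 5% ethanol and 25% PEG 400.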
# [3] = Metabolic stability of compound in human liver microsomes assessed as compound remaining; assay type: ADME, Microsome
# MC-38 [4] = assay: Antitumour activity against mouse MC38 cells allografted in C57Bl/6 mouse assessed as reduction in tumour growth at 3.75 mg/kg, po dosed every 3 days on and 4 days off treatment regime and cotreated with anti-PD1 at 10 mg/kg, ip every 4 days for 3 doses by digital caliper analysis; assay type: functional, organism-based
# How it was run: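 MC38 cells (0.1 mL at 1 × 10^7 cells/mL) were implanted subcutaneously in the right flank of C57/BL6 mice. Randomization was at about 100 mm3, typically day 5. Oral dosing ran 3 days on, 4 days off, over 28 days. Anti-PD-1 was given at 10 mg/kg IP every 4 days for three doses, with isotype MOPC-21 IgG1 as control on the same schedule.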
# [5] = Half life in mouse liver microsomes in presence of NADPH; assay type: ADME, Microsome
# [6] = Half life in rat liver microsomes in presence of UGT/UDPGA; assay type: ADME, Microsome
# [7] = Half life in human liver microsomes in presence of UGT/UDPGA; assay type: ADME, Microsome
# Cytochrome P450 2C9 = Cytochrome P450 2C9 (Homo sapiens, UniProt P11712); assay: Inhibition of recombinant CYP2C9 (unknown origin); assay type: ADME
# Sequence of Cytochrome P450 2C9 (P11712 whole entry): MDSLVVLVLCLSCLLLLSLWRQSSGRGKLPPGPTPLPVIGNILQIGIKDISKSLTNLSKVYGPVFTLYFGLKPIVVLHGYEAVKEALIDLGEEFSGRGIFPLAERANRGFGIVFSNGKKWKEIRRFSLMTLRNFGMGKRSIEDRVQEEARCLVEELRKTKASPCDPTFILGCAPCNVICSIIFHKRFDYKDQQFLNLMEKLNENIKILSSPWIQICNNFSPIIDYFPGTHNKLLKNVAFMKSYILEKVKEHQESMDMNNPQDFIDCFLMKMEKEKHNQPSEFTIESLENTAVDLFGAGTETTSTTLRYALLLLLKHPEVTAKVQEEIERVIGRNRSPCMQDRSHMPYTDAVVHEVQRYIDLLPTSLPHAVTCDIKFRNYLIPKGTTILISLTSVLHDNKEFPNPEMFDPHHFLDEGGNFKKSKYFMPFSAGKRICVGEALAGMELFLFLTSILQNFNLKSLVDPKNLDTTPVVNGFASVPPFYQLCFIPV
# Cytochrome P450 2C19 = Cytochrome P450 2C19 (Homo sapiens, UniProt P33261); assay: Inhibition of recombinant CYP2C19 (unknown origin); assay type: ADME
# Sequence of Cytochrome P450 2C19 (P33261 whole entry): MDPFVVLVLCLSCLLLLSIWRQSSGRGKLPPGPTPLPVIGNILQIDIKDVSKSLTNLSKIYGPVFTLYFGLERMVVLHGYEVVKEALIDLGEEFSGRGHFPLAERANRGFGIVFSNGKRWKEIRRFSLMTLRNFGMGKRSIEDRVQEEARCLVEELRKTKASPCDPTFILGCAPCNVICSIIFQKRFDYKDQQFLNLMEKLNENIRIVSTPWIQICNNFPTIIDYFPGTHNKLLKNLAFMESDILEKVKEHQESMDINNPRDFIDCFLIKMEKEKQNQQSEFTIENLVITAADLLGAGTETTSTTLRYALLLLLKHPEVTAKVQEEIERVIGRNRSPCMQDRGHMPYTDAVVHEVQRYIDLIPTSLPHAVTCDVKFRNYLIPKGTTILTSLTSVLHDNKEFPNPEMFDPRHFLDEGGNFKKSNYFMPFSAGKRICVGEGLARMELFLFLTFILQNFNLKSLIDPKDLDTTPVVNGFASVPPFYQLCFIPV
# Cytochrome P450 2D6 = Cytochrome P450 2D6 (Homo sapiens, UniProt P10635); assay: Inhibition of recombinant CYP2D6 (unknown origin); assay type: ADME
# Sequence of Cytochrome P450 2D6 (P10635 whole entry): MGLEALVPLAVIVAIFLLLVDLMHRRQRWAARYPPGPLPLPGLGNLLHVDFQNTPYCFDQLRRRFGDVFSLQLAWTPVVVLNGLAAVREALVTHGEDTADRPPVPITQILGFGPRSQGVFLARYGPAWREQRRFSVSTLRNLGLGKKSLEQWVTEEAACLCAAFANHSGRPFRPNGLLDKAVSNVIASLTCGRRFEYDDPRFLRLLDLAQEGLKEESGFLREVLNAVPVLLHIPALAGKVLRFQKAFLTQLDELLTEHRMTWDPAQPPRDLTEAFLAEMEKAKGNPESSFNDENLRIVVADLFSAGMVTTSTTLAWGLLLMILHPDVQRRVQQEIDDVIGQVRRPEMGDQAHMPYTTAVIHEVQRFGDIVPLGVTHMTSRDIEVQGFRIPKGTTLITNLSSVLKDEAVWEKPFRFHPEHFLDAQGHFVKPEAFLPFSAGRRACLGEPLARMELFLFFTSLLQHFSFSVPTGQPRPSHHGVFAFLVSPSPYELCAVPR
# Cytochrome P450 3A4 = Cytochrome P450 3A4 (Homo sapiens, UniProt P08684); assay: Inhibition of recombinant CYP3A4 (unknown origin); assay type: ADME
# Sequence of Cytochrome P450 3A4 (P08684 whole entry): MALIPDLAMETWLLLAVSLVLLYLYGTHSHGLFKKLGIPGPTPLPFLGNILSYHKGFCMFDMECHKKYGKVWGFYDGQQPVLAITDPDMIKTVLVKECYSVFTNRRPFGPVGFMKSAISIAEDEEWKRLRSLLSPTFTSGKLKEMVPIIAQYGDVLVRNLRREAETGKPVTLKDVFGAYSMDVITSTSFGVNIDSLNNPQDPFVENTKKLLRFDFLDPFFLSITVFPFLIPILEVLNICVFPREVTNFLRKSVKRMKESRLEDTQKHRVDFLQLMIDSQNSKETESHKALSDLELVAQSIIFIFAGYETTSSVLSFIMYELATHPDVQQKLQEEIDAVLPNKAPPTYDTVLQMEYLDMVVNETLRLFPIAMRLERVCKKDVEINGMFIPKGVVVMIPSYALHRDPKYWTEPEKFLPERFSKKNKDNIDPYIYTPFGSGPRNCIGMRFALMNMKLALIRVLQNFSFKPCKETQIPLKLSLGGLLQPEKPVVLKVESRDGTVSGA
# [8] = target: Voltage-gated inwardly rectifying potassium channel KCNH2 (Homo sapiens, UniProt Q12809); assay: Inhibition of human ERG by electrophysiology analysis
# Sequence of Voltage-gated inwardly rectifying potassium channel KCNH2 (Q12809 whole entry): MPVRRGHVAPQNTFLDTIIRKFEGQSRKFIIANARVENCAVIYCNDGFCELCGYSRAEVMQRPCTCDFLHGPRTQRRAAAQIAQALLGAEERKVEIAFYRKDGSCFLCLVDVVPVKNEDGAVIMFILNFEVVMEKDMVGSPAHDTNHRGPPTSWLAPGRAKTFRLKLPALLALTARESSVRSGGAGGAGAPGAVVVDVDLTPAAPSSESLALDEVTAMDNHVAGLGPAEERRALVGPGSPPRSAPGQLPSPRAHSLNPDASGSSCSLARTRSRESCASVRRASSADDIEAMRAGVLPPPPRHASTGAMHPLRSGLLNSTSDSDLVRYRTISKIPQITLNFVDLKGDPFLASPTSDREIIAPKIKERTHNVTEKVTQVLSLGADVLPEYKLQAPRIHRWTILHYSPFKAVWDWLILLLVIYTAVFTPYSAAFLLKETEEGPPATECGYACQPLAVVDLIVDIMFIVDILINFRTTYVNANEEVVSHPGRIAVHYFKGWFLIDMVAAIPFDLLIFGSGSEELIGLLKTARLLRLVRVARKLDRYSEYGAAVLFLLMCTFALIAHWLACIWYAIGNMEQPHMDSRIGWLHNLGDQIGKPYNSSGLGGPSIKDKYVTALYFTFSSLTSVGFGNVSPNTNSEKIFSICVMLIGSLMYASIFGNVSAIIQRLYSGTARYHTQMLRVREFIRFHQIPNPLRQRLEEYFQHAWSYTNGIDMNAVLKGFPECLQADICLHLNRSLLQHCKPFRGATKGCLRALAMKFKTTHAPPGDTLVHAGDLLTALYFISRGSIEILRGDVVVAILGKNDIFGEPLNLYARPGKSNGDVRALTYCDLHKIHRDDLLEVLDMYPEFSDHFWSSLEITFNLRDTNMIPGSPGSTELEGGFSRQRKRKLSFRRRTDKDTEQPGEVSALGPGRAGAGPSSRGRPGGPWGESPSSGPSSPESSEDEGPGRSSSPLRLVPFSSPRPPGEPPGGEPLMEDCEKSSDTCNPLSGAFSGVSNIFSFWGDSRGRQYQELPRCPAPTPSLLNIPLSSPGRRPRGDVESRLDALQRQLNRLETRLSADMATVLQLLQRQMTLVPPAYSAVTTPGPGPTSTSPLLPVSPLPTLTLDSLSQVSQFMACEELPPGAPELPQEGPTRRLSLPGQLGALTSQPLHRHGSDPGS
# [9] = target: T1, Nuclear receptor subfamily 1 group I member 2 (Homo sapiens, UniProt O75469); assay: Activation of PXR (unknown origin)
# T1 sequence (O75469 whole entry): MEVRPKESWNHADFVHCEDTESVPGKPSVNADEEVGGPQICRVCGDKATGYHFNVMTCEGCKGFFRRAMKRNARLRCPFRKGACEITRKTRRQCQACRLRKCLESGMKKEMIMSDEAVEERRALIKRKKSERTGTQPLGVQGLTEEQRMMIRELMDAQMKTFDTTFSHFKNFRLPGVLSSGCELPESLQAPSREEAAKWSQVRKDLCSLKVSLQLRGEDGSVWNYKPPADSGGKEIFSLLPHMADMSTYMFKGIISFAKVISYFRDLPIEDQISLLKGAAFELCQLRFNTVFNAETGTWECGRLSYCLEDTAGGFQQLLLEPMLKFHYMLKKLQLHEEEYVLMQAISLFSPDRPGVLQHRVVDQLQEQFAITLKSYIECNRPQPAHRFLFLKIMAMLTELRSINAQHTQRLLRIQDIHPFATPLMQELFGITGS
# [10] = Total AUC in Sprague Dawley rat at 10 mg/kg, po; assay type: ADME, organism-based; parameters: dose 10 mg/kg, route oral, time AUCmax; conditions: in vivo
# How it was run: (§1)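 Male Sprague–Dawley rats (n = 3) received a PEG400 solution iv at 5 mg/kg and po at 10 mg/kg.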
# [11] = Volume of distribution at steady state in Sprague Dawley rat at 5 mg/kg, iv; assay type: ADME, organism-based; conditions: in vivo, read-out: Vdss; how it was run: as §1
# [12] = Clearance in Beagle dog at 1 mg/kg, iv; assay type: ADME, organism-based, Canis lupus familiaris; conditions: in vivo
# How it was run: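 Male Beagle dogs, n = 2, pretreated with pentagastrin. The po dose of 5 mg/kg was in 5% ethanol, 45% PEG400 and 50% 25 mM acetate buffer pH 4.0. The iv dose of 1 mg/kg was in 5:45:50 EtOH/PEG400/saline at 1 mL/kg.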
# [13] = Oral bioavailability in Beagle dog at 5 mg/kg; assay type: ADME, organism-based, Canis lupus familiaris; conditions: in vivo
# How it was run: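 Male Beagle dogs (n = 2) were pretreated with pentagastrin and dosed iv at 1 mg/kg and po at 5 mg/kg. The oral vehicle was 5% ethanol, 45% PEG400 and 50% 25 mM acetate buffer pH 4.0. The iv vehicle was 5:45:50 EtOH/PEG400/saline at 1 mL/kg.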
# MC-38 [14] = assay: Induction of long-term antitumor memory response in compound-mediated tumor cured C57Bl/6 mouse allografted with mouse MC38 cells assessed as reduction in tumor growth following rechallenge with newly implanted mouse MC38 cells treated at 3.75 to 15 mg/kg, po qd for 28 days and cotreated with anti-PD1 at 10 mg/kg, ip every 4 days for 3 doses prior to MC38 cells rechallenge by digital caliper analysis; assay type: functional, organism-based
# How it was run: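 Mice cured by oral dosing plus anti-PD-1 (10 mg/kg IP, every 4 days, three doses) were re-implanted with MC38 or LL2 cells. Tumor growth was compared with naive mice.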
# 4T1 = assay: Inhibition of metastasis in mouse 4T1 cells allografted in Balb/C mouse at 3.75 to 7.5 mg/kg, po qd for 28 days cotreated with anti-PD1 at 10 mg/kg, ip every 4 days for 3 doses by India ink/Fekete's solution based staining; assay type: functional, organism-based
# [15] = Cardiovascular toxicity in rat assessed as valvulo-pathy at 1 mg/kg, po for 10 days; assay type: organism-based; conditions: in vivo, 240 h
# How it was run: (§2)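 Exploratory toxicology studies of 10 days with daily oral dosing in rats and dogs. Cardiovascular findings, including valvulopathy and aortic pathology, were assessed.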
# [16] = Cardiovascular toxicity in dog assessed as valvulo-pathy at 5 mg/kg, po for 10 days; assay type: organism-based, Canis lupus familiaris; conditions: in vivo, 240 h; how it was run: as §2
smiles,measurement,setting,value
N#Cc1cnc2ccc(-c3c(-c4ccc(F)c(Cl)c4)ncn3CCO)nn12,IC50,Phosphodiesterase 4,11 µM
same,Cmax,[1],16 µM
same,Tmax,[2],18 min
same,Stability,[3],77%
same,inhibition,MC-38 [4],Active
same,half-life,[5],28 min
same,half-life,[6],> 120 min
same,half-life,[7],> 120 min
same,IC50,Cytochrome P450 2C9,> 20 µM
same,IC50,Cytochrome P450 2C19,> 20 µM
same,IC50,Cytochrome P450 2D6,> 20 µM
same,IC50,Cytochrome P450 3A4,> 20 µM
same,IC50,[8],> 10 µM
same,EC50,[9],> 24 µM
same,AUC,[10],90.8 µM·h
same,Vd,[11],2.4 L/kg
same,clearance,[12],6.4 mL/min/kg
same,bioavailability,[13],93%
same,Activity,MC-38 [14],Active
same,inhibition,4T1,Active
same,Activity,[15],Toxic
same,Activity,[16],Toxic
